Data reported in publication PMC4697833 (Bioorganic & medicinal chemistry, 2015).
Read-outs that look alike come from different tables or passages of the source.

Tests used:
[1] = tested on: TEX cells; assay: Intracellular ROS induction; assay type: cell-based, human; conditions: 30 min
Outline: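 TEX cells were seeded at 5 × 10⁵ cells/mL and incubated overnight at 37 °C, 5% CO₂. They were then exposed to test compound at 25 or 100 µM, with H₂O₂ 100 µM as positive control. CellROX Green (5 µM final) was added at once, followed by 30 min at 37 °C. Cells were washed twice in FACS buffer and 5 × 10⁴ events recorded. Median fluorescence was normalized to untreated control. Runs were in quadruplicate (H₂O₂ triplicate); mean ± S.D.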

[2] = tested on: HL-60 (acute promyelocytic leukemia); assay: Alamar blue cytotoxicity assay, HL-60; assay type: cell-based, human
[3] = tested on: MCF-7 (breast adenocarcinoma); assay: Alamar blue cytotoxicity assay, MCF-7; assay type: cell-based, human
Outline: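 MCF-7 cells were grown in MEM with 10% FBS, bovine insulin 0.01 mg/mL, penicillin and streptomycin at 37 °C in 5% CO₂. They were detached with trypsin-EDTA or TrypLE and seeded at 5,000 cells/well 24 h before dosing. Readout was Alamar blue reduction. IC50 is mean ± S.D. from n ≥ 3 biological replicates.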

[4] = mice, oral dosing 100 mg/kg; cited from earlier work
[5] = tested on: CCRF-CEM (acute lymphoblastic leukemia); assay: Alamar blue cytotoxicity assay, CCRF-CEM; assay type: cell-based, human; conditions: read-out: Growth inhibitory activity (IC50) CCRF-CEM
Outline: (§1)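 Suspension cells (CCRF-CEM; TEX in IMDM with L-glutamine, 15% FBS, SCF 20 ng/mL, IL-3 2 ng/mL, penicillin/streptomycin) were seeded at 10,000 cells/well 24 h before compound addition. Cultures were kept at 37 °C in humidified 5% CO₂. Viability was read with Alamar blue. IC50 is mean ± S.D. of n ≥ 3 biological replicates.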

[6] = canine, oral dosing 100 mg/kg; cited from earlier work
[7] = tested on: DU-145 (prostate cancer); assay: Alamar blue cytotoxicity assay, DU-145; assay type: cell-based, human
[8] = cited from earlier work
[9] = tested on: NCI/ADR-RES (ovarian cancer; adriamycin-resistant); assay: Alamar blue cytotoxicity assay, NCI/ADR-RES; assay type: cell-based, human; conditions: read-out: Growth inhibitory activity (IC50) NCI/ADR-RES; mean ± S.D.
Outline: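 Adherent NCI/ADR-RES cells were seeded at 5,000 cells/well 24 h prior to compound treatment and kept at 37 °C, 5% CO₂. Growth was measured by Alamar blue. IC50 values are mean ± S.D. over n ≥ 3 biological replicates.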

[10] = tested on: mice; conditions: continuous oral dosing 100 mg/kg daily for over four weeks; cited from earlier work
[11] = tested on: murine AML cell line B140P; assay: Murine cytotoxicity assay, B140P; assay type: cell-based; conditions: read-out: Growth inhibitory activity (IC50) B140P
Outline: (§2)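 Murine AML lines were used: B117P and B140P from BXH-2 mice, which develop leukemia from an endogenous murine leukemia virus, and their counterparts B117H and B140H. Cells per well were 25,000 (B117P), 28,000 (B117H), 36,000 (B140P) and 44,000 (B140H) in 96-well format. IC50 values are mean ± S.D. from biological triplicate.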

[12] = tested on: total bone marrow cell population; assay: Flow cytometry viability of total bone marrow cells; assay type: cell-based, human
Outline: (§3)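 Cells were plated at 1 × 10⁶ cells/mL with test compound (25 µM) or doxorubicin (0.5 µM) for 12 h (final DMSO 0.03%). Staining was CD34/CD38, then Annexin V/7-AAD, with over 5 × 10⁴ events. Viability is the unstained fraction, mean ± S.D. of n ≥ 3; unpaired t-tests.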

[13] = Measured LogD7.4; assay type: physicochemical; conditions: pH 7.4
Outline: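 LogD at pH 7.4 was determined experimentally by liquid-liquid distribution chromatography, run by a contract analytical lab. Each value is the average of two measurements. The assay's measurable range is 1–5 log units.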

[14] = tested on: murine AML cell line B117H (cytarabine-resistant); assay: Murine cytotoxicity assay, B117H; assay type: cell-based; conditions: read-out: Growth inhibitory activity (IC50) B117H
Outline: as §2

[15] = tested on: U-87 MG (glioblastoma multiforme); assay: Alamar blue cytotoxicity assay, U-87 MG; assay type: cell-based, human; conditions: read-out: Growth inhibitory activity (IC50) U-87 MG
[16] = tested on: murine AML cell line B140H (cytarabine-resistant); assay: Murine cytotoxicity assay, B140H; assay type: cell-based; conditions: read-out: Growth inhibitory activity (IC50) B140H
Outline: as §2

[17] = tested on: TEX cells; assay: Alamar blue cytotoxicity assay, TEX; assay type: cell-based, human; conditions: read-out: Growth inhibitory activity (IC50) TEX
Outline: as §1

[18] = tested on: TEX cells; assay: Methylcellulose clonal growth assay with TEX cells; assay type: cell-based, human; conditions: 11 d growth on methylcellulose
Outline: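 TEX cells were suspended in methylcellulose medium with penicillin (100 I.U./mL) and streptomycin (100 µg/mL) at a final 1.2 × 10⁴ cells/mL, i.e. 6,000 cells/well. Test compound, diluted in TEX medium, or DMSO (0.05%, control) was added. Cells were plated as technical triplicates and grown 11 d at 37 °C, 5% CO₂. Two people counted colonies independently at 10X. Values are the mean of 3 biological replicates ± S.D., with unpaired t-tests against DMSO.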

[19] = tested on: murine AML cell line B117P; assay: Murine cytotoxicity assay, B117P; assay type: cell-based; conditions: read-out: Growth inhibitory activity (IC50) B117P
Outline: as §2

[20] = tested on: GBM6 (glioblastoma multiforme); assay: Alamar blue cytotoxicity assay, GBM6; assay type: cell-based, human
[21] = tested on: CD34+CD38− TEX cells; assay: Flow cytometry viability of CD34+CD38− TEX cells; assay type: cell-based; conditions: Homo sapiens, 12 h; for viability at 25 µM: read-out: cell viability of CD34+CD38− TEX cells
Outline: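 TEX cells at 1 × 10⁶ cells/mL were dosed for 12 h at 37 °C, 20% O₂, 5% CO₂ (final DMSO 0.03% v/v). Test compound was given at 25, 15 or 2.5 µM; the doxorubicin reference at 2.5, 0.5 or 0.05 µM. Cells were stained for CD34/CD38 (10 min, 4 °C), then Annexin V-FITC/7-AAD (10 min, RT, dark). Over 5 × 10⁴ events were collected. Viable cells were double-negative. Values are mean ± S.D. of 3–5 biological replicates; unpaired t-test versus untreated.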

[22] = tested on: total BM; conditions: cited from earlier work
[23] = tested on: CD34+CD38− BM cells; conditions: 5 µM for 18 hrs; cited from earlier work
[24] = mouse plasma; cited from earlier work
[25] = mice, oral dosing 40 mg/kg; cited from earlier work
[26] = tested on: CD34+CD38− BM cells; assay: Flow cytometry viability of CD34+CD38− bone marrow cells; assay type: cell-based, human
Outline: as §3

[27] = tested on: NCI/ADR-RES (ovarian cancer; adriamycin-resistant); conditions: read-out: IC50 NCI/ADR-RES, previously reported; cited from earlier work
[28] = read-out: Growth inhibitory activity (IC50) HL-60, mean ± S.D.
[29] = read-out: Growth inhibitory activity (IC50) MCF-7, mean ± S.D.
[30] = read-out: Growth inhibitory activity (IC50) DU-145, mean ± S.D.
[31] = Homo sapiens, HL-60, read-out: Growth inhibitory activity (IC50) HL-60
[32] = Homo sapiens, MCF7, read-out: Growth inhibitory activity (IC50) MCF-7
[33] = 15 µM, N.D. = clonal growth not detected
[34] = Homo sapiens, DU-145, read-out: Growth inhibitory activity (IC50) DU-145
[35] = Homo sapiens, GBM6, read-out: Growth inhibitory activity (IC50) GBM6
[36] = read-out: Growth inhibitory activity (IC50) GBM6, mean ± S.D.

SMILES | induction of intracellular ROS (MFI normalized to untreated control) ([1]; 100 µM) | IC50 [2, 28] [µM] | IC50 [3, 29] [µM] | IC50 ([5]; mean ± S.D.) [µM] | IC50 [7, 30] [µM] | IC50 [9] [µM] | IC50 ([11]; Mus musculus) [µM] | reduction in total BM viability ([12]; 25 µM, 12 h) | chromatographic logD [13] | IC50 ([14]; Mus musculus) [µM] | IC50 [3, 32] [µM] | IC50 ([5]; Homo sapiens, CCRF-CEM) [µM] | IC50 ([16]; Mus musculus) [µM] | IC50 ([17]; Homo sapiens, 48 h) [µM] | Colonies (mean number ± S.D.) ([18]; 2.5 µM) | IC50 ([19]; Mus musculus) [µM] | viability at 25 µM [21] [%] | further results
OO [hydrogen peroxide] | 3.1 fold |  |  |  |  |  |  |  |  |  |  |  |  |  |  |  |  | 
C/C1=C\CC[C@@]2(C)O[C@@H]2[C@H]2OC(=O)[C@@H](CN(C)C)[C@@H]2CC1.O=C(O)/C=C/C(=O)O [DMAPT, dimethylamino-parthenolide fumarate] |  | 7.1 ± 0.4 | 10.4 ± 1.2 | 1.9 ± 0.4 | 8.4 ± 4.5 | 12.3 ± 2.7 |  |  |  |  |  |  |  |  |  |  |  | Cmax [4]: 25 µM; Cmax [6]: 61 µM; increase of water solubility versus PTL [8]: ~ 1000 fold; toxicity to mice [10]: no measurable toxicity
C=C1C(=O)O[C@@H]2/C=C(\C)CC/C=C(\C)CC[C@@H]12 [CTL, Costunolide] | 2.2 fold |  |  |  |  |  | 3.6 ± 1.2 | 22–26% | 2.9 | 4.8 ± 0.7 | 17.5 ± 3.7 | 2.3 ± 0.2 | 2.8 ± 0.7 | 4.9 ± 0.4 | 6.9 ± 3.6 | 3.5 ± 0.4 | 1 to 10 | IC50 [2, 31]: 13 ± 0.2 µM; IC50 ([15]; Homo sapiens, U-87 MG): 9.6 ± 0.8 µM; Colonies (mean number ± S.D.) [18, 33]: 5.6 ± 4.7; IC50 [7, 34]: 7.7 ± 2.8 µM; IC50 [20, 35]: 7 ± 1.8 µM
C=C1C(=O)O[C@H]2[C@H]1CC/C(C)=C/CC[C@@]1(C)O[C@@H]21 [PTL, Parthenolide] | 1.6 fold |  |  |  |  |  | 5.8 ± 2.3 | 48% | 1.79 | 4.7 ± 1.6 | 9.7 ± 2.8 | 4.7 ± 1.6 | 3.4 ± 1.1 | 2.8 ± 0.2 | 2.6 ± 2.7 | 1.1 ± 0.2 | 1 to 10 | toxicity to total BM ([22]; 5 µM for 18 hrs): non-toxic; overall BM toxicity ([22]; 7.5 µM for 18 hrs): some overall BM toxicity; toxicity to CD34+CD38− BM cells [23]: non-toxic; plasma half-life t1/2 [24]: 1.6 h; concentration in serum [25]: approximately 200 nM; toxicity to primitive CD34+CD38− BM cells ([26]; 25 µM, 12 h): no significant toxicity
C=C1C(=O)OC2C1CCC(C)=CCCC1(C)OC21 (stereo not drawn) [Compound 2, cis-PTL] |  | 8 ± 1.1 | 7.5 ± 0.8 | 2.2 ± 1 | 6 ± 4.2 | 9.4 ± 2.1 |  |  |  |  |  |  |  |  |  |  |  | LogD7.4 ([13]; average of two measurements): 2.00; IC50 ([15]; mean ± S.D.): 9.1 ± 4.4 µM; IC50 [20, 36]: 3.3 ± 0.8 µM
Nc1ccn([C@@H]2O[C@H](CO)[C@@H](O)[C@@H]2O)c(=O)n1 [AraC, cytarabine] |  |  |  |  |  |  |  |  |  |  |  |  |  |  |  |  |  | Colonies (mean number ± S.D.) ([18]; 0.1 µM): 2.6 ± 1.0
C=C1C(=O)O[C@H]2[C@H]1CCC(C)=C1CC[C@@](C)(O)[C@@H]12 [Compound 1, Micheliolide] | 2.9 fold |  |  |  |  |  | 10 ± 0.4 | 22–26% | 2.18 | 8.8 ± 1.7 | 9.6 ± 1 | 2.7 ± 1.1 | 9.3 ± 1.5 | 2.7 ± 0.4 | 4.2 ± 2.5 | 6.4 ± 1 | 1 to 10 | IC50 [2, 31]: 9.2 ± 2.2 µM; IC50 ([15]; Homo sapiens, U-87 MG): 17.8 ± 5 µM; induction of intracellular ROS (MFI normalized to untreated control) ([1]; 25 µM): 1.7 fold; IC50 [7, 34]: 14.8 ± 4 µM; IC50 [20, 35]: 8.5 ± 0.7 µM
C=C1C(=O)O[C@@H]2[C@H]3O[C@]3(C)CC/C=C(\CO)CC[C@@H]12 [MelB, Melampomagnolide B] | No observable induction of ROS | 7.5 ± 3 | 9.5 ± 1.9 | 5.5 ± 1.2 | 14.3 ± 5.9 | 15 ± 4.9 |  | 22–26% |  |  |  |  |  |  | 5.3 ± 1.6 |  |  | IC50 ([11]; mean ± S.D.): 2.9 ± 1 µM; IC50 ([14]; mean ± S.D.): 2.5 ± 1 µM; IC50 ([15]; mean ± S.D.): 16.3 ± 6.8 µM; induction of intracellular ROS (MFI normalized to untreated control) ([1]; 25 µM): No observable induction of ROS; IC50 ([16]; mean ± S.D.): 2.2 ± 0.7 µM; IC50 ([17]; 48 hr treatment, mean ± S.D.): 6.8 ± 2.3 µM; Colonies (mean number ± S.D.) [18, 33]: 0.1 ± 0.3; IC50 ([19]; mean ± S.D.): 2.1 ± 0.8 µM; IC50 [20, 36]: 4.5 ± 1.9 µM
Nc1ccn([C@@H]2O[C@H](CO)[C@@H](O)C2(F)F)c(=O)n1 [gemcitabine] |  |  |  |  |  |  |  |  |  |  |  |  |  |  |  |  |  | IC50 [27]: > 500 µM
COc1cccc2c1C(=O)c1c(O)c3c(c(O)c1C2=O)C[C@@](O)(C(=O)CO)C[C@@H]3O[C@H]1C[C@H](N)[C@H](O)[C@H](C)O1 [DOX, Doxorubicin] |  |  |  |  |  |  |  |  |  |  |  |  |  |  |  |  |  | reduction in total BM viability ([12]; 0.5 µM, 12 hr): 56%; Colonies (mean number ± S.D.) ([18]; 0.1 µM): 0.7 ± 1.3; IC50 [27]: > 500 µM; reduction in the primitive CD34+CD38− BM population viability ([26]; 0.5 µM, 12 hr): 85%; viability at 0.5 µM ([21]; read-out: viability of CD34+CD38− TEX cells): 6%
